Laboratory results: ChEMBL document CHEMBL1156121, “Synthesis and antioxidant properties of some novel 5H-dibenz[b,f]azepine derivatives in different in vitro model systems” (Eur J Med Chem, 2010)
Activity calls are given as the source filed them. The calls are words filed in the database; no cut-off is given here.

Tests used:
[1] = test system: Radical scavenging activity; test: Antioxidant activity assessed as DPPH radical scavenging activity; assay type: functional
Procedure, shortened: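 Ethanolic compound solutions (10, 25, 50, 100, 200, 500) were mixed with 0.1 mM DPPH in ethanol (4 mL to 1 mL sample) and kept in the dark at room temperature for 20 min. A517 was compared with a compound-free blank, giving % inhibition = (A0−A1)/A0×100. IC50 was read from the plot of % scavenging against concentration.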

[2] = test system: Blood; test: Antioxidant activity against copper-induced low density lipoprotein oxidation in human blood assessed as malonoldehyde formation at 10 uM after 6 hrs by thiobarbituric acid method; assay type: functional
Procedure, shortened: (§1)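 Human LDL isolated from fasting volunteers' plasma by ultracentrifugation, then dialysed against PBS pH 7.4 (0.1 mg LDL protein/mL). Compounds at 10 and 25 were incubated with LDL and 40 µL of 2 mM CuSO4 in 50 mM phosphate buffer pH 7.4 at 37 °C. Controls were run without compound and without copper. Aliquots taken at 2, 4 and 6 h were heated with TBA/TCA at 95 °C for 45 min. TBARS (MDA) was read at 532 nm.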

[3] = test system: Blood; test: Antioxidant activity against copper-induced low density lipoprotein oxidation in human blood assessed as malonoldehyde formation at 25 uM after 6 hrs by thiobarbituric acid method; assay type: functional; procedure, shortened: as §1
[4] = test system: Blood; test: Antioxidant activity against copper-induced low density lipoprotein oxidation in human blood assessed as malonoldehyde formation at 25 uM after 2 hrs by thiobarbituric acid method; assay type: functional; procedure, shortened: as §1
[5] = test system: Blood; test: Antioxidant activity against copper-induced low density lipoprotein oxidation in human blood assessed as malonoldehyde formation at 10 uM after 2 hrs by thiobarbituric acid method; assay type: functional; procedure, shortened: as §1
[6] = test system: Blood; test: Antioxidant activity against copper-induced low density lipoprotein oxidation in human blood assessed as malonoldehyde formation by thiobarbituric acid method; assay type: functional, tissue-based; procedure, shortened: as §1
[7] = Antioxidant activity assessed as reduction of […]/ferricyanide complex; assay type: functional
Procedure, shortened: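 Oyaizu method. Compounds (50 and 100) were incubated in 0.2 M phosphate buffer pH 6.6 with 1% potassium ferricyanide at 50 °C for 20 min. After adding 10% TCA and centrifuging, the supernatant was diluted with water and mixed with 0.1% FeCl3, then A700 was read. Values are means of three independent samples.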

[8] = Antioxidant activity against lipid peroxidation at 25 uM by beta-carotene linoleate method; assay type: functional
Procedure, shortened: (§2)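 β-Carotene/linoleic acid/Tween-40 emulsion, with chloroform removed, was mixed with compound in ethanol; BHA and ascorbic acid were run at the same concentrations as references. Absorbance was read at 470 nm at t=0 and then every 30 min to 180 min. Results are given as % antioxidant activity, mean ± SD, n = 3.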

[9] = Antioxidant activity against lipid peroxidation at 50 uM by beta-carotene linoleate method; assay type: functional; procedure, shortened: as §2

IC50 [1]	SMILES	Activity [1]	Activity [2]	Activity [3]	Activity [4]	Activity [5]	Activity [6]	Activity [7]	Activity [8]	Activity [9]
	O=C(CCCl)N1c2ccccc2C=Cc2ccccc21	inactive	8.87%	12.43%	7.43%	5.34%	inactive	inactive		
13.2 µM	O=C1O[C@H]([C@@H](O)CO)C(O)=C1O [ASCORBIC ACID]									
15.3 µM	O=C(CCNc1ccc(O)cc1)N1c2ccccc2C=Cc2ccccc21						Active	Dose-dependent effect	87.1%	88.7%
13.9 µM	COc1cc(NCCC(=O)N2c3ccccc3C=Cc3ccccc32)ccc1O		72.93%	89.61%	70.41%	56.13%		Dose-dependent effect	91.5%	91.3%
16.1 µM	O=C(CCNc1ccccc1O)N1c2ccccc2C=Cc2ccccc21						Active	Dose-dependent effect		
14.8 µM	O=C(CCNc1ccc(O)c([N+](=O)[O-])c1)N1c2ccccc2C=Cc2ccccc21						Active	Dose-dependent effect	88.4%	90%
17.4 µM	O=C(CCNc1cccc(O)c1)N1c2ccccc2C=Cc2ccccc21						Active	Dose-dependent effect		

SMILES	IC50 [1]	Activity [1]	Activity [2]	Activity [3]	Activity [4]	Activity [5]	Activity [6]	Activity [7]	Activity [8]	Activity [9]
COc1ccc(O)c(C(C)(C)C)c1.COc1ccc(O)cc1C(C)(C)C [BUTYLATED HYDROXYANISOLE]	14.1 µM									
